The record followed here is ChEMBL document CHEMBL1123566, “Synthesis and cardiac electrophysiological activity of 2- and 3-[(substituted phenyl)alkyl]quinuclidines. Structure-activity relationships” (1987).

For assay [1], the species on record is Canis familiaris. Nature of the assay: In vitro electrophysiological evaluation in canine cardiac ventricular muscle reported as % change for conduction time(CT) at 10 uM at 0.1-100 uM concentration range; Minimal (<10% decrease or increase in CT). It is filed as functional, Canis lupus familiaris, Muscle tissue.
Assay [2] is filed under the species Canis familiaris. As to the kind of experiment: (§1) In vitro electrophysiological activity in canine cardiac occurred is 100 uM. It is filed as functional, Canis lupus familiaris, Heart.
Assay [3] is filed under the species Canis familiaris. Nature of the assay: In vitro electrophysiological evaluation in canine cardiac ventricular muscle reported as maximum % change for functional refractory period (FRP) at 0.1-100 uM concentration range; concentration at which it occurred is 1 uM. The arrangement: species or system Canis lupus familiaris, Muscle tissue. The method, boiled down: (§2)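 Canine right ventricle and papillary muscle strips in oxygenated Tyrode's solution, fitted with stimulating and recording electrodes. The extra-stimulus conduction-interval method was adapted for in vitro use. FRP and CT were read from a conduction-interval curve before and after various compound concentrations, and expressed as percent change from control. Compounds were taken from 10 mM deionized-water stock into Tyrode's. Each strip was used once as its own control.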

For assay [4], the species on record is Canis familiaris. As to the kind of experiment: In vitro electrophysiological evaluation in canine cardiac Purkinje fibres reported as % change for action potential duration at 10 uM at 1-100 uM concentration range. In kind it is functional, Canis lupus familiaris, Purkinje fiber. An outline of the steps:
(§3)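 Canine cardiac Purkinje fibres, intracellular microelectrode recording, paced at a basic cycle length of 1 s. APD95 and Vmax read simultaneously. Compound: 10 mM stock in deionized water, diluted into Tyrode's solution, tested over the stated concentration range. Each fibre used once as its own control. Result is % change from control, given at 10 µM or as the maximum with its concentration. M = <10% decrease or an increase in Vmax.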

The species entered for assay [5] is Canis familiaris. As to the kind of experiment: In vitro electrophysiological evaluation in canine cardiac ventricular muscle reported as maximum % change for functional refractory period (FRP) at 0.1-100 uM concentration range; concentration at which it occurred is 100 uM. The arrangement: species or system Canis lupus familiaris, Muscle tissue. An outline of the steps: as §2

The species named for assay [6] is Canis familiaris. Nature of the assay: In vitro electrophysiological evaluation in canine cardiac ventricular muscle reported as % change for the functional refractory period (FRP) at 10 uM at concentration range of 0.1-100 uM. Set-up: species or system Canis lupus familiaris, Muscle tissue. The method, boiled down: as §2
The species entered for assay [7] is Canis familiaris. As to the kind of experiment: In vitro electrophysiological evaluation in canine cardiac Purkinje fibres reported as percent change Vmax at 10 uM at concentration range of 0.1-100 uM; Minimal (<10% decrease or increase in V max). In kind it is functional, organism-based. The settings on record: Canis lupus familiaris, Purkinje fiber. The method, boiled down: as §3

For assay [8], the species on record is Canis familiaris. Nature of the assay: In vitro electrophysiological evaluation in canine cardiac ventricular muscle reported as maximum % change for functional refractory period (FRP) at 0.1-100 uM concentration range; concentration at which it occurred is 10 uM. Set-up: species or system Canis lupus familiaris, Muscle tissue. The method, boiled down:
as §2

Assay [9] is filed under the species Canis familiaris. Nature of the assay: In vitro electrophysiological evaluation in canine cardiac ventricular muscle reported as maximum % change for conduction time(CT) at 0.1-100 uM concentration range; Minimal (<10% decrease or increase in CT). In kind it is functional, Canis lupus familiaris, Muscle tissue. The method, boiled down:
as §2

Assay [10] is filed under the species Canis familiaris. Nature of the assay: (§4) In vitro electrophysiological evaluation in canine cardiac occurred is 100 uM. In kind it is functional. The note with it: Canis lupus familiaris; Heart.
Assay [11] is filed under the species Canis familiaris. Nature of the assay: In vitro electrophysiological evaluation in canine cardiac ventricular muscle reported as maximum % change for conduction time(CT) at 0.1-100 uM concentration range; concentration at which it occurred is 100 uM. It is filed as functional, Canis lupus familiaris, Muscle tissue. The method, boiled down: as §2
Assay [12] is filed under the species Canis familiaris. As to the kind of experiment: In vitro electrophysiological evaluation in canine cardiac Purkinje fibres reported as percent change Vmax at 10 uM at concentration range of 1-100 uM; Minimal (<10% decrease or increase in V max). In kind it is functional. The settings on record: Canis lupus familiaris, Purkinje fiber. An outline of the steps:
as §3

Assay [13] is filed under the species Canis familiaris. The description is as §4. In kind it is functional. The note with it: Canis lupus familiaris; Heart. The source holds these as a separate data set.
The species entered for assay [14] is Canis familiaris. As to the kind of experiment: In vitro electrophysiological evaluation in canine cardiac Purkinje fibres reported as % change for action potential duration at a concentration of 10 uM. In kind it is functional, Canis lupus familiaris, Purkinje fiber. An outline of the steps:
as §3

Assay [15] is filed under the species Canis familiaris. The description is as §1. In kind it is functional, Canis lupus familiaris, Heart. The source holds these as a separate data set.

Values joined by “and” are separate entries in the source; they are usually repeats but may differ in a detail not shown here. Equal entries are not always repeated.

Take `Cl.O=C(CCC1C(=O)C2CCN1CC2)c1ccc(Cl)c([N+](=O)[O-])c1` (stereo not given): the CT was less than 10% in the assay listed under Canis familiaris [1]; less than 10% in the assay filed under Canis familiaris [9]; 14% and 21% in the assay filed under Canis familiaris [11]. In addition, the APD95 in the assay listed under Canis familiaris [2] was 11%; in the assay listed under Canis familiaris [4] it was 1%; in the assay filed under Canis familiaris [14], 4% and 3%; in the assay listed under Canis familiaris [15], 4% and -11%. Further, the FRP in the assay listed under Canis familiaris [3] is 14%; in the assay listed under Canis familiaris [5] it was 44%; in the assay listed under Canis familiaris [6], 21% and 14% and 26%; in the assay listed under Canis familiaris [8], 21%. The Vmax in the assay listed under Canis familiaris [7] is less than 10%; in the assay listed under Canis familiaris [10], -13%; in the assay filed under Canis familiaris [12], less than 10%; in the assay listed under Canis familiaris [13] it was -37% and -42%.
